Ends that are not written are not given here.
How the values were obtained:
HRECs [1] = assay: Cell migration; type: cell-based, human; conditions: 25 ng/mL VEGF; 200 µM H-KI20 or H-KI20S, or 12.5 mg/mL bevacizumab; 12 hours; three independent assays
HRECs [2] = assay: Tube formation assay on Matrigel; type: cell-based, human; conditions: 25 ng/mL VEGF, three independent assays
In short: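 About 2 × 10^4 HRECs were seeded on Matrigel-precoated wells, with or without 25 ng/mL VEGF, alongside test peptides or Avastin. Incubation was at 37°C for four hours per methods (three hours per legend). Three random fields per well were photographed, and total tube length and branch points were quantified by ImageJ. Three independent assays; means ± SEM.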

HRECs [3] = assay: Cellular uptake, flow cytometry quantitative analysis; type: in vitro ADME, human; conditions: 200 µM, three independent assays
In short: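 HRECs were seeded at 1 × 10^6 on a 30-mm plate. At confluence they were exposed to FITC-labeled test peptide at 200 μM in complete medium for 30 min, 1, 6, 12 and 24 h. Cells were washed, trypsinized, resuspended in PBS and kept dark. FITC-positive cell number and mean fluorescence intensity were read by flow cytometry. Three independent assays; means ± SEM.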

JNK2 = JNK2 (Homo sapiens, UniProt P45984); assay: Surface plasmon resonance; type: binding
In short: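 SPR was run on a Biacore T200. The chip was conditioned with 500 mM EDTA and 100 mM NaOH. Recombinant human JNK2 at 27.5 μg/mL was captured on an NTA chip at 10 μL/min. Serial peptide concentrations were injected in PBS with 0.05% Tween-20, pH 7.4, at 25°C (association 120 s, dissociation 180 s). Double reference subtraction was applied, then a global Langmuir 1:1 fit.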

[4] = Quantification of H-KI20 in ocular tissues after topical instillation; type: in vivo; conditions: mouse CNV model, 0.5, 1 and 3 hours after topical instillation, PRM
In short: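 Choroidal neovascularization was induced in adult C57BL/6J mice with four 532-nm laser burns (100 ms, 50 μm, 120 mW) around the optic disc. On day 7, 6 μL of FITC-labeled test peptide (2 mM) was instilled topically six times at 10-min intervals (n = 3 per group). At 0.5, 1 and 3 h, sclera–choroid–RPE complex and retina were trypsin-digested. A 100 ng/mL stable-isotope-labeled internal standard was spiked in, and samples were quantified by nano-UPLC–Orbitrap PRM.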

retina = assay: Histologic examination of retina after intravitreal injection; type: in vivo, mouse; conditions: 50 or 75 mM H-KI20 intravitreal, five days later, mice
HRECs [5] = assay: High-content image analysis, cell roundness; type: cell-based, human; conditions: H-KI20 alone, 30 hours, Operetta HCA, interval 0.5 h
In short: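 About 3 × 10^4 HRECs/well were plated in 12-well plates and allowed to attach overnight. Test compound was added 2 h before imaging. Cells were imaged live in an Operetta high-content system for […] at 0.5-h intervals. Roundness is a shape index normalized to 1.0 for a perfect circle, decreasing for elongated or irregular cells.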

HRECs [6] = assay: Cytotoxicity, MTS; type: cell-based, human; conditions: H-KI20 at different concentrations; three independent assays
In short: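 HRECs were seeded in 96-well plates at […]. They were treated with VEGF or test peptide, and viability was read by MTS following the manufacturer's protocol.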

[7] = system: cornea neovascularization; conditions: topical application of high concentrations; cited from earlier work
[8] = Stability assay of H-KI20 in aqueous solutions; type: physicochemical; conditions: 200 µg/mL, HPLC

JNK2, sequence (P45984 whole entry): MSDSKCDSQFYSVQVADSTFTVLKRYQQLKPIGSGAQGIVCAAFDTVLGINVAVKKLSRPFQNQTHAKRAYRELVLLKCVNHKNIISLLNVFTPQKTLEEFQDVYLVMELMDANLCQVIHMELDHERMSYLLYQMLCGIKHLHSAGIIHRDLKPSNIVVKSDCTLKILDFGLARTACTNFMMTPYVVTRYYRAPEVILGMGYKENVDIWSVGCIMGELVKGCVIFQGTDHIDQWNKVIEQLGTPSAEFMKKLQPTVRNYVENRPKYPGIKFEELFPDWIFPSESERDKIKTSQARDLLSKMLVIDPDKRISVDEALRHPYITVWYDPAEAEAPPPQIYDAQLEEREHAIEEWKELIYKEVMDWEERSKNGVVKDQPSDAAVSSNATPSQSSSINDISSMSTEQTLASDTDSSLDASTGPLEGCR

Bevacizumab [Avastin]
migration of VEGF-stimulated HRECs (wound closure) (HRECs [1]): inhibited the migration of cells significantly
VEGF-induced tube formation (tube length and branch points) (HRECs [2]): significantly inhibited

FITC-H-KI20: FITC-labeled H-KI20 used to test cellular permeability (IIGKGRSYKGTVSITKSGIK; also: FITC-labeled, site not given here)
mean fluorescence intensity (MFI) compared with untreated cells (HRECs [3]; 30 minutes): 217 fold
MFI after 24 hours compared with that after 30 minutes (HRECs [3]; 24 hours vs 30 minutes): 3.67 fold

IIGKGRSYKGTVSITKSGIK [H-KI20]
Kd (JNK2): 83.7 µM
persistence of concentration in ocular tissues after topical instillation [4]: maintained for at least three hours
retinal histology (HE) after intravitreal injection (retina): All layers of the retina were normal and intact, without edema or inflammatory or immune reactions
cell roundness (HRECs [5]): no effect on the roundness of cells
cytotoxicity / proliferation of HRECs (MTS) (HRECs [6]): no effect on the proliferation of HRECs
cell ultrastructure of cornea and conjunctiva [7]: no effect on the cell ultrastructure of cornea and conjunctiva
stability at 4°C compared with 37°C ([8]; BSS, PBS and HBS, n = 4 or 5): more stable
stability in H2O and PBS ([8]; H2O and PBS pH 7.4, 37°C, incubation for 24 or 48 hours): partially degraded
